Molecules are shown by their SMILES.

Assay [1] addresses T1, Epidermal growth factor receptor (Homo sapiens, UniProt P00533). The experiment in a line: Inhibitory potency against protein tyrosine kinase activity associated with EGFR was evaluated using ER 22 cell membrane.
For assay [2], the target named is T1, Epidermal growth factor receptor. The conditions noted are these: ER 22; 10 uM.
For assay [3] the target is unchanged. As to conditions: 20 uM.
The target is the same in assay [4]. As to conditions: ER 22; 10 uM. The source holds these as a separate data set.
The target is the same in assay [5]. As to conditions: 5 uM.
For assay [6] the target is unchanged. The conditions noted are these: ER 22; 10 uM. The source holds these as a separate data set.
A further assay deals with Protein kinase C (PKC). The experiment in a line: Inhibition of rat PKC(protein kinase-C). It counts as protein assay. Summed up:
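PKC partially purified from rat brain by DEAE-cellulose chromatography and assayed in vitro with a commercial PKC assay kit; inhibitors tested for inhibition of the kinase activity.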

A short description of assay [7]: Inhibition of PKA(protein kinase-A).
Assay [8] concerns the target T1, Epidermal growth factor receptor. The conditions noted are these: ER 22; 100 uM.
The target is the same in assay [9]. As to conditions: ER 22; 10 uM. This is another data set of the same source.
Assay [10] has the same target. The experiment in a line: Inhibition of EGFR(epidermal growth factor receptor) autophosphorylation in ER22 cell membranes.

T1 sequence (P00533 whole entry): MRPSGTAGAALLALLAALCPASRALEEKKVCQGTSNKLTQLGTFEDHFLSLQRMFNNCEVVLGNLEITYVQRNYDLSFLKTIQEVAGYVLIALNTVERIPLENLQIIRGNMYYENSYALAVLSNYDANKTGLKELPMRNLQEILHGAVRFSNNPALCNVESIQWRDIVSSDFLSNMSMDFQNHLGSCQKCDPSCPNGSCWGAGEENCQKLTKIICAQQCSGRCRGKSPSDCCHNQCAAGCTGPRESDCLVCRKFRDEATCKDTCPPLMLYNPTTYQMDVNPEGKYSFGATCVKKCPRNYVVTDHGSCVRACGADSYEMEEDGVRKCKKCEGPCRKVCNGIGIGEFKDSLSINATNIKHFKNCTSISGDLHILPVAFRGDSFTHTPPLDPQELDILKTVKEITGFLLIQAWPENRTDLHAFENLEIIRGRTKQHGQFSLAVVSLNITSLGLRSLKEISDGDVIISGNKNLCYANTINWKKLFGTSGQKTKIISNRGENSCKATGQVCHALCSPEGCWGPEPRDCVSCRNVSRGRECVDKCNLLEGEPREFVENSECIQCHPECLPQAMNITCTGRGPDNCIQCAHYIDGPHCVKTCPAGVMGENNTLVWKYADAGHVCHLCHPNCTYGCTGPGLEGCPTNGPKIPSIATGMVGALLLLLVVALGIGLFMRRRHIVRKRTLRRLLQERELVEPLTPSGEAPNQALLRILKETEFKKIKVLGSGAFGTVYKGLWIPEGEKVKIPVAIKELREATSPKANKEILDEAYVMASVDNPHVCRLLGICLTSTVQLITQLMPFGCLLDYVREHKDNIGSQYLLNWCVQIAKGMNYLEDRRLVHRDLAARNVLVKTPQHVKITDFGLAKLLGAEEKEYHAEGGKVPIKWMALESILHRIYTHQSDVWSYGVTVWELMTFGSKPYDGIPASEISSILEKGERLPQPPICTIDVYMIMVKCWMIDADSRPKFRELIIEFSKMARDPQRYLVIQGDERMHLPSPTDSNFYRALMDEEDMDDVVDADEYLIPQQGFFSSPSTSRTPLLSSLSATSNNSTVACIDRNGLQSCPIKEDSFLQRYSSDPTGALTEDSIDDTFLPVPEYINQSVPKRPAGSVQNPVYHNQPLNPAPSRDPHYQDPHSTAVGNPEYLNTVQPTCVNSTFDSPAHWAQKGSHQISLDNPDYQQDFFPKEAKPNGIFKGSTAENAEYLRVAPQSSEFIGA

In [1], `CCOP(=O)(Cc1cc(NCc2cc(O)ccc2O)ccc1O)OCC` showed an IC50 of 4 µM. This lies in the single-digit micromolar range. In assay [2], `CC(C)(C)ONC(=O)c1cc(/N=C/c2cc(O)ccc2O)ccc1O` registered an inhibition of 20%. With `CC(C)(C)ONC(=O)c1cc(NCc2cc(O)ccc2O)ccc1O`, the IC50 in assay [1] amounted to 0.1 µM. Moreover, the inhibition in assay [3] came out at 35%. `O=C(O)Cc1cc(/N=C/c2cc(O)ccc2O)ccc1O`: in assay [1], inhibition was half-maximal at 35 µM (IC50). Turning to `O=C(NOCc1ccccc1)c1cc(/N=C/c2cc(O)ccc2O)ccc1O`, the inhibition in [4] amounted to 8%; in assay [5], 43%. `CC(C)(C)CCOC(=O)c1cc(/N=C/c2cc(O)ccc2O)ccc1O` had an inhibition in assay [6] of 10%. With `O=C(O)c1cc(NCc2cc(O)ccc2O)ccc1O` [LAVENDUSTIN C], the IC50 (against Protein kinase C (PKC); in assay [7]) was greater than 100 µM each time. The compound `CC(CCOC(=O)c1cc(NCc2cc(O)ccc2O)ccc1O)CC(C)(C)C` (centres undefined) registered a half-maximal inhibitory concentration (IC50) in assay [1] greater than 1 µM.

With `CC(C)(C)ONC(=O)Cc1cc(NCc2cc(O)ccc2O)ccc1O`, the half-inhibitory concentration (IC50) in [1] came out at 5 µM. Still for that read-out and setting: in the case of `O=C(NO)c1cc(NCc2cc(O)ccc2O)ccc1O` it was 0.4 µM. On the same count and under the same terms, in the case of `O=C(OCCCCc1ccccc1)c1cc(NCc2cc(O)ccc2O)ccc1O` it was 0.4 µM. Take `CONC(=O)c1cc(NCc2cc(O)ccc2O)ccc1O`: the IC50 in assay [1] was determined as 0.3 µM. This IC50 and that of the compound before are within 1.5-fold of each other. Same read-out and setting: in the case of `CCOC(=O)Cc1cc(NCc2cc(O)ccc2O)ccc1O` it was 7 µM; in that of `CCCCCCCCCCCCCCCCOC(=O)c1cc(NCc2cc(O)ccc2O)ccc1O`, greater than 5 µM; in that of `CC(C)(C)ONC(=O)Cc1cc(/N=C/c2cc(O)ccc2O)ccc1O`, 31 µM.

`O=C(O)c1cc(/N=C/c2cc(O)ccc2O)ccc1O` yielded an IC50 in [1] of 5 µM. Compound `CC(CCOC(=O)c1cc(NCc2cc(O)ccc2O)ccc1O)c1ccccc1` (centres undefined) gave an IC50 in assay [1] of 0.4 µM. Compound `O=C(OCc1ccccc1)c1cc(NCc2cc(O)ccc2O)ccc1O` gave a 50% inhibitory concentration (IC50) in assay [1] of 0.08 µM. In assay [1], `O=C(Oc1ccccc1)c1cc(NCc2cc(O)ccc2O)ccc1O` yielded an IC50 of 0.07 µM. Still for that read-out and setting: in the case of `O=C(Oc1cccc2ccccc12)c1cc(NCc2cc(O)ccc2O)ccc1O` it was 0.11 µM; in that of `O=C(Oc1ccc2ccccc2c1)c1cc(NCc2cc(O)ccc2O)ccc1O`, 0.09 µM; in that of `CCOC(=O)c1cc(/N=C/c2cc(O)ccc2O)ccc1O`, 50 µM.

Regarding `COC(=O)c1cc(/N=C/c2cc(O)ccc2O)ccc1O`, in assay [8], the inhibition stood at 56%.

For `O=C(Oc1ccc(-c2ccccc2)cc1)c1cc(NCc2cc(O)ccc2O)ccc1O`, half-maximal inhibition in assay [1] (IC50) was put at 5 µM. In the case of `CC(C)CCCC(C)CCOC(=O)c1cc(/N=C/c2cc(O)ccc2O)ccc1O` (centres undefined), in assay [9], the inhibition amounted to 20%.

For the compound `O=C(OCCc1ccccc1)c1cc(NCc2cc(O)ccc2O)ccc1O`, the concentration for half-maximal inhibition (IC50) in [1] was 0.13 µM; in assay [10], 0.2 µM; in [7], 4 µM. For the compound `O=C(OCCCc1ccccc1)c1cc(NCc2cc(O)ccc2O)ccc1O`, the IC50 was 0.03 µM in assay [1], greater than 20 µM at Protein kinase C (PKC), 0.7 µM in assay [10] and 11 µM in assay [7].

Compound `O=P(O)(O)Cc1cc(NCc2cc(O)ccc2O)ccc1O` registered an IC50 in [1] of 3 µM.

Compound `O=C(Cc1cc(/N=C/c2cc(O)ccc2O)ccc1O)NOCc1ccccc1` returned an IC50 in assay [1] of 50 µM. On the same count and under the same terms, in the case of `O=C(OC/C=C/c1ccccc1)c1cc(NCc2cc(O)ccc2O)ccc1O` it was 1.3 µM; in that of `O=C(OCC1CCCCC1)c1cc(NCc2cc(O)ccc2O)ccc1O`, 1.2 µM. With `CC(CCOC(=O)c1cc(/N=C/c2cc(O)ccc2O)ccc1O)CC(C)(C)C` (centres undefined), in [2], the inhibition was found to be 20%. Take `COC(=O)Cc1cc(/N=C/c2cc(O)ccc2O)ccc1O`: the half-inhibitory concentration (IC50) in [1] worked out at 100 µM. The same measure, in the same setting: in the case of `O=C(NOCc1ccccc1)c1cc(NCc2cc(O)ccc2O)ccc1O` it was 0.05 µM. `CC(COC(=O)c1cc(NCc2cc(O)ccc2O)ccc1O)Cc1ccccc1` (centres undefined): the IC50 in [1] was 0.36 µM. As for `CC(C)(C)OC(=O)c1cc(NCc2cc(O)ccc2O)ccc1O`, in assay [1], the half-inhibitory concentration (IC50) is 1 µM. This IC50 lies about 2.8-fold higher than the previous one.

For `CCOC(=O)c1cc(NCc2cc(O)ccc2O)ccc1O`, the IC50 in assay [1] came out at 0.4 µM. Against the preceding compound, the IC50 is about 2.5-fold lower.

In the case of `CC(C)(C)OC(=O)c1cc(/N=C/c2cc(O)ccc2O)ccc1O`, in [2], the inhibition was found to be 15%.

In assay [1], `O=C(OCCC12C[C@H]3C[C@@H](C1)C[C@@H](C2)C3)c1cc(NCc2cc(O)ccc2O)ccc1O` yielded an IC50 greater than 5 µM. On the same count and under the same terms, in the case of `CC(C)c1ccc(COC(=O)c2cc(NCc3cc(O)ccc3O)ccc2O)cc1` it was 1 µM; in that of `CONC(=O)c1cc(/N=C/c2cc(O)ccc2O)ccc1O`, 27 µM. The same measure, in the same setting: in the case of `CC(C)(C)CCOC(=O)c1cc(NCc2cc(O)ccc2O)ccc1O` it was 0.7 µM; in that of `CC(COC(=O)c1cc(/N=C/c2cc(O)ccc2O)ccc1O)CC(C)(C)C` (centres undefined), greater than 10 µM. Same read-out and setting: in the case of `O=C(Cc1cc(NCc2cc(O)ccc2O)ccc1O)NOCc1ccccc1` it was 1 µM. Regarding `CCOC(=O)Cc1cc(/N=C/c2cc(O)ccc2O)ccc1O`, it took 100 µM to reach half-maximal inhibition in assay [1] (IC50). Turning to `CC(COC(=O)c1cc(NCc2cc(O)ccc2O)ccc1O)CC(C)(C)C` (centres undefined), the concentration for half-maximal inhibition (IC50) in assay [1] was roughly 4 µM; at Protein kinase C (PKC), 300 µM; in [10], 8 µM; in [7] it was 10 µM. Regarding `O=C(O)Cc1cc(NCc2cc(O)ccc2O)ccc1O`, the half-maximal inhibitory concentration (IC50) in assay [1] is 6 µM. The same measure, in the same setting: in the case of `O=C(Oc1cccc(O)c1)c1cc(NCc2cc(O)ccc2O)ccc1O` it was 0.09 µM.

For `COC(=O)c1cc(NCc2cc(O)ccc2O)ccc1O`, the IC50 is 0.6 µM in [1], 400 µM at Protein kinase C (PKC), 1 µM in assay [10] and 150 µM in assay [7]. `COC(=O)Cc1cc(NCc2cc(O)ccc2O)ccc1O`: the midpoint of inhibition in [1], the IC50, lay at 3 µM. Take `Cc1cc(C)cc(COC(=O)c2cc(NCc3cc(O)ccc3O)ccc2O)c1`: inhibition in assay [1] was half-maximal at 3 µM (IC50). That is a single-digit micromolar value. `CCOP(=O)(Cc1cc(/N=C/c2cc(O)ccc2O)ccc1O)OCC` came in with an IC50 in assay [1] greater than 100 µM. Regarding `CC(C)CCCC(C)CCOC(=O)c1cc(NCc2cc(O)ccc2O)ccc1O` (centres undefined), the results for the 50% inhibitory concentration (IC50) in assay [1], in assay [10] and in assay [7] were 7 µM, 25 µM and 10 µM, respectively.

(Values after ChEMBL document CHEMBL1127676, “Structure-activity relationships in a series of 5-[(2,5-dihydroxybenzyl)amino]salicylate inhibitors of EGF-receptor-associated tyrosine kinase: importance of additional hydrophobic aromatic interactions” (J Med Chem, 1994).)
